Only some compounds are listed: those with a hit (about 5.4% of all), similar ones and a draw of the others.
hDAT+cocaine = changed hDAT dopamine uptake under cocaine IC80, either direction, primary screen, cocaine antagonist project, cell-based, LLC-PK1 hDAT, [14C]-dopamine uptake, MLSMR; 1.3% of 110,000 active; Sodium-dependent dopamine transporter (Homo sapiens), Q01959; B-score at 10 µM; LLC-PK1 hDAT cells, [14C]-dopamine uptake with cocaine IC80; actives deviate in either direction;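 active = Z score or B-score, a plate-position-corrected score, falls beyond the plate's 99.7% confidence bounds, in either direction; inactive = both scores lie inside the 99.7% bounds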
Target sequence (Q01959 whole entry, looked up): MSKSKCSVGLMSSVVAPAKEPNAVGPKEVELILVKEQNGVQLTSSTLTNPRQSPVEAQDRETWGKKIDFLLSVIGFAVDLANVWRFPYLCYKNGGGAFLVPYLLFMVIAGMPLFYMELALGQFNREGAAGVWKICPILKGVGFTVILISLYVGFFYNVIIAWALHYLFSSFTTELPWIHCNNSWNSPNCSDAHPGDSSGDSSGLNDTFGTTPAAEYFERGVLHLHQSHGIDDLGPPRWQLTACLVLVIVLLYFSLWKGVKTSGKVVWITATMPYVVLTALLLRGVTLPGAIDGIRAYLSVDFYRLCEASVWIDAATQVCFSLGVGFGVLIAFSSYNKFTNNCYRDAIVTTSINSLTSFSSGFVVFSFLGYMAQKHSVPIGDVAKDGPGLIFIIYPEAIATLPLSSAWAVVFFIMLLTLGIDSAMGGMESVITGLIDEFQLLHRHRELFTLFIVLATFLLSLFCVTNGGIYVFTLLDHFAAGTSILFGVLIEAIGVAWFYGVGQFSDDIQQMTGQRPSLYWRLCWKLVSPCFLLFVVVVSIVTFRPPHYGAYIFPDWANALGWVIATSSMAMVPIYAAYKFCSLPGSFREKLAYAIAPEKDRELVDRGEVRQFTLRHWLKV
EphB4 antag = EphB4-ephrin-B2 interaction antagonists, primary screen, biochemical, TNYL-RAW peptide probe, fluorescence polarization | Ephrin type-B receptor 4 (Homo sapiens), P54760 | EphB4 LBD / TNYL-RAW-Alexa532 peptide | inhibition, % at 7 µM | 0.15% of 97,000 active | AID 720, 2007;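 active = inhibition above the screen-wide mean inhibition plus 3 SD, cut at about 15% in these data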
Cav32 inh = Cav3.2 calcium influx blockers – cell-based, Fluo-4 calcium fluorescence, FDSS, MLSMR library, primary screen. Cav3.2-expressing cells; active compounds read low. B-score at 10 µM. 4% of 100,000 active. AID 449739, 2010;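 active = single-dose well whose peak fluorescence ratio is a statistical outlier from its plate by either plate-standardised score or position-corrected B-score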
HIV Rev-RRE inh = HIV-1 Rev-RRE binding inhibitors, primary screen, biochemical, FRET, protein-RNA interaction; 0.79% of 97,000 active; AID 704, 2007; inhibition, % at 8 µM; Rev peptide-RRE RNA binding;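 active = inhibition above the screen-wide mean plus 3 SD, cut at about 35% in these data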
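Assay system: Labelled RRE RNA duplex and labelled Rev peptide | Times: 5 min preincubation and 15 min binding, 25 °C | Detection: FRET, ex 480 nm, em 540 and 671 nm | Evaluation: % inhibition of FRET ratio versus controls | Benchmarks: DMSO wells as 0% and neomycin B wells as 100% inhibition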
Of the large screens only hits and unclear results are named; the others gave an inactive call; [ ] = remark or other dose.

Oc1c(Cl)cc(Cl)cc1C(C#Cc1ccccc1)N1CCOCC1 (stereo unspecified)	none
CC(=O)C1=C(C)Nc2ncnn2C1c1ccc(Cl)cc1Cl (stereo unspecified)	none
O=C(c1ccc2c(=O)n(Cc3ccco3)c(=S)[nH]c2c1)N1CCN(Cc2ccccc2)CC1	Cav32 inh -6.6
CCN(CC)C(c1ccc(C)cc1)c1nnnn1C1CCCCC1 (stereo unspecified)	none
CCCn1c(SCC(=O)Nc2ccccc2Oc2ccccc2)n[nH]c1=O	none
O=C1COc2ccc(C(=O)c3ccccc3C(=O)NCc3ccccc3)cc2N1	Cav32 inh -7.2
O=c1oc2c(CN3CCOCC3)c(O)ccc2c2c1CCC2	none
CCCCCCNC(=O)C(C#N)c1nc2ccccc2nc1N1CCOCC1 (stereo unspecified)	none
CCOC(=O)c1sc(NC(=O)CSc2nc(-c3ccco3)cc(C(F)(F)F)n2)c(C(=O)OC(C)C)c1C	none (no result: hDAT+cocaine, Cav32 inh)
COc1cccc(/C=C2/CN(C)CC3=C2OC(N)=C(C#N)C3c2cccc(OC)c2)c1 (stereo unspecified)	HIV Rev-RRE inh 54.5
CCCCOc1ccc(-c2nnn(CC(=O)Nc3ncc(CC(=O)OCC)s3)n2)cc1	none
COc1ccc(NC(=O)CSc2nnc(-c3ccoc3C)n2CCc2ccccc2)cc1	hDAT+cocaine 4.22
O=C(NCc1cccs1)C1CCN(S(=O)(=O)c2cccc3nsnc23)CC1	none
COc1ccccc1CN=Cc1[nH]c2ccc(Br)c(Cl)c2c1O	HIV Rev-RRE inh 86.6[fluorescence artefact?]
CC(Nc1nc(N2CCCCC2)nc2ccccc12)c1ccccc1 (stereo unspecified)	Cav32 inh -7
CC(C)(C)c1ccc(C(=O)NNC(=O)Cc2cccc3ccccc23)cc1	Cav32 inh -4.17
CCN(CC)C(=O)CC(c1ccc(N(C)C)cc1)c1c(O)cc(OC)cc1OC (stereo unspecified)	none (no result: EphB4 antag, HIV Rev-RRE inh)
Cc1ccccc1NC(=O)c1cc(S(=O)(=O)c2ccccc2)ccc1Cl	none
Cc1nc(-c2ccccc2O)n(-c2ccccc2)n1	none
Cc1ccc(-n2nnnc2SCC(=O)N2CC(=O)Nc3ccccc32)cc1	none
Nc1cc(-c2ccc(Br)cc2)nn1S(=O)(=O)c1ccccc1	none
[O-][n+]1c2c(c3c4non(O)c4ccc31)CCCC2	Cav32 inh -6.8
NC(=O)C1(N2CCCCC2)CCN(Cc2ccc(F)cc2)CC1	Cav32 inh -4.15
Cc1c(C)c2cc(Cl)c(OCc3nn[nH]n3)cc2oc1=O	none
N#Cc1c(NC(=O)CSc2nnc(-c3ccncc3)n2CC2CCCO2)sc2c1CCCC2 (stereo unspecified)	none
Cc1ccc(C(C2C(=O)CC(C)(C)CC2=O)C2C(=O)CC(C)(C)CC2=O)s1	none
Cc1nc(CC(=O)N2CCN(c3cccc(C)c3C)CC2)cs1	none (no result: Cav32 inh)
CCSc1nc2ccccc2n1CCOc1ccccc1	Cav32 inh -3.79
CCN(C(=O)c1ccc(NC(C)=O)cc1)c1ccccc1C	none
Cn1c(C(=O)NCCN2CCN(Cc3ccccc3)CC2)cc2c(=O)n(C)c3ccccc3c21	hDAT+cocaine 3.16 (no result: EphB4 antag, HIV Rev-RRE inh)
COC(=O)c1cccc2nc3c(C(C)O)cccc3nc12 (stereo unspecified)	none (no result: EphB4 antag, HIV Rev-RRE inh)
COc1ccc([N+](=O)[O-])cc1COc1cc(C)cc2oc(=O)cc(-c3ccccc3)c12	Cav32 inh -8.7
CCN(CC)S(=O)(=O)c1cc(NC(=O)C(=O)c2c(-c3ccccc3)cc3ccccn23)ccc1C	Cav32 inh -4.64
CSc1nsc(SC)c1C(=O)N1CCN(S(=O)(=O)c2ccc(C)cc2)C1C(C)C (stereo unspecified)	Cav32 inh -5.1
COc1ccc(C2NC(=O)NC(C)=C2C(C)=O)cc1 (stereo unspecified)	none
COc1cccc(C2C(C#N)=C(N)OC(C(C)(C)C)=C2C#N)c1 (stereo unspecified)	none
CCOc1ccc(NC(=O)CN2CCN(CC(=O)c3ccc(OCC)cc3)CC2)cc1	hDAT+cocaine 2
N#Cc1c(C(F)(F)F)cc(-c2ccccc2Cl)[nH]c1=O	Cav32 inh -2.62
CCn1c(C(=O)N2CCc3ccccc3C2)cc2sccc21	Cav32 inh -5.6
CN(C)c1ccc(/C=C/c2cc[n+]([O-])cc2)cc1	HIV Rev-RRE inh 120[fluorescence artefact?] (no result: Cav32 inh)
O=C(CCCOc1ccccc1)NCC1CCCO1 (stereo unspecified)	none
COc1ccc(/C=C2\SC(c3ccc(C)cc3)=NC2=O)cc1OC	HIV Rev-RRE inh 113[fluorescence artefact?]
O=C(C1=COCCO1)N1CCN(C(c2ccccc2)c2ccccc2)CC1	none
Cc1ccc(OCC(=O)N2CCN(c3nnc(-c4ccccc4)c4ccccc34)CC2)cc1	hDAT+cocaine 3.04, Cav32 inh -9.65
CCCc1[nH][nH]c(=O)c1C(c1cccc(Cl)c1)C(C#N)C#N (stereo unspecified)	hDAT+cocaine -9.4
COc1ccc(C(=O)c2ccc(CC#N)s2)cc1	none (no result: Cav32 inh)
O=S(=O)(c1cccc(C(F)(F)F)c1)N1CCN(c2ccccc2)CC1	none
Cn1cnnc1SCC(=O)c1ccc2c(c1)OCO2	none (no result: Cav32 inh)
CCN(CC)S(=O)(=O)c1cc(C(=O)Nc2ccc(Cl)cn2)ccc1C	Cav32 inh -4.29 (no result: EphB4 antag, HIV Rev-RRE inh)
Cc1ccc(CC(=O)N2CCN(c3cccc(C(F)(F)F)c3)CC2)cc1	Cav32 inh -5.4
Cc1c(Br)c([N+](=O)[O-])nn1CC(=O)NCc1cccnc1	none
CCN(CCCNC(=O)CC(C(=O)N1CCc2ccccc21)n1ccnc1)c1ccccc1 (stereo unspecified)	Cav32 inh -4.6
Cc1cccc2cc(C#N)c(NCCNS(=O)(=O)c3ccc4c(c3)OCCO4)nc12	Cav32 inh -4.19
Cc1nn(C)cc1CNC(=O)c1cnn2c1NC(c1ccc(Br)cc1)CC2C(F)(F)F (stereo unspecified)	none (no result: EphB4 antag, HIV Rev-RRE inh)
O=C(OCc1ccccc1)C1CCCN1C(=O)c1ccccc1[N+](=O)[O-] (stereo unspecified)	none
COc1cccc(C(c2nnnn2CCc2ccccc2)N2CCN(c3ccccc3)CC2)c1OC (stereo unspecified)	Cav32 inh -4.2
